Bioassay records from PubChem BioAssay.
An excerpt weighted towards active compounds, which were near 1.5% of everything screened.
TAG inh – inhibitors of triacylglycerol accumulation, primary screen, cell-based, uHTS, fluorescence, H9c2; H9c2 cells, Nile Red lipid (TAG) fluorescence; cells loaded with 200 µM oleic acid; inhibition, % at 12.5 µM; actives 0.66% (n = 230,000); AID 651582, 2012;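 active means pattern-corrected inhibition of lipid staining of at least 50% with the nuclear-stain viability signal not falling by more than 50%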;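 further: 0% = DMSO wells and 100% = triacsin C control wells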
Hep lipid drop – inhibitors of hepatocyte lipid droplet formation, primary screen, imaging, high-throughput imaging, BODIPY stain; inhibition, % at 6.5 µM; actives 0.4% (n = 240,000); AML12 mouse hepatocytes, oleate lipid droplets; AID 1656, 2009;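 active means lipid droplet intensity inhibited by at least 50%, with more than 500 cells counted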
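Assay system: AML12 hepatocytes (mouse); Probe or stimulus: oleic acid at 100 µM to induce lipid droplet formation; Dosing: compound at 6.5 µM only; Schedule: compound with oleate, overnight; Detection: fluorescence imaging, 20x objective, two fields per well; Measure: % inhibition of lipid droplet signal.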
Platelet DG rel – inhibitors of platelet dense granule secretion, primary screen, cell-based, MLPCN, human platelets; actives 0.22% (n = 300,000); inhibition, %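 (compounds screened at 7.5 µM in platelet-rich plasma)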; human platelet-rich plasma, SFLLRN dense granule ATP release, luminescence;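 active means mean replicate score, as percent of positive control, at or above 50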
PPC-1+TRAIL kill – compounds killing PPC-1 cancer cells with TRAIL present, primary screen, TRAIL potentiator project, ATPLite luminescence, uHTS; AID 1443, 2008; actives 0.41% (n = 220,000); cell killing (% activity), % at 4 µM or 5 µM; PPC-1 cells + TRAIL, ATPLite viability luminescence;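 active means cell killing above 50% in the first pass at 4 µM, then a duplicate retest at 5 µM averaging 50% or more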;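 further: plate controls were cells with TRAIL plus DMSO for no effect and medium-only wells lacking cells for full effect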
STAT3 inh-1 – IL-6 driven STAT3 reporter inhibitors, primary screen, U3A cells, luciferase, luminescence, MLSCN library; actives 0.89% (n = 190,000); IL-6 STAT3-luciferase reporter; host cell line lacks STAT1; inhibition, % at 5.5 µM;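 active means inhibition above the mean inhibition across all screened compounds plus 3 SD, cut at about 44% in these data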;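 further: 0% = DMSO only wells and 100% = 100 µM nifuroxazide control wells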
STAT1 inh – STAT1 signaling inhibitors, primary screen, cell-based, HTS, luciferase reporter; actives 0.35% (n = 200,000); inhibition, % at 5.5 µM; AID 920, 2007; NIH 3T3 STAT1-luciferase reporter, IFN-gamma, luminescence;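 active means inhibition above a set limit, the mean inhibition across all tested compounds plus 3 SD, cut at about 34% in these data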;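 further: 0% = IFN-gamma with DMSO and 100% = IFN-gamma with 300 µM nifuroxazide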
STAT3 inh-2 – STAT3 reporter inhibitors, retest of hits, confirmation, U3A cells, luciferase, luminescence; shares compounds with STAT3 inh-1; actives 45% (n = 1,200); IL-6 STAT3 luciferase reporter; cell line lacks STAT1; AID 1265, 2008; inhibition, % at 5.7 µM;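 active means inhibition above the hit cutoff computed for the primary STAT3 screen, cut at about 44% in these data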;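 further: 0% = IL-6 plus DMSO and 100% = IL-6 plus nifuroxazide control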
NFkB inh 2 – NF-kB reporter inhibitors in human cells, confirmation, counter-screen for STAT3 inhibitor project, cell-based, HEK293T, luciferase, TNF-alpha stimulus | shares compounds with STAT3 inh-1 | TNF-alpha induced | inhibition, % at 5.7 µM | actives 36% (n = 1,200);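 active means inhibition above the mean of solvent-only control wells plus 3 SD, cutoff set per campaign, cut at about 13% in these data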;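 further: 0% = TNF-alpha with DMSO and 100% = TNF-alpha with MG high control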
STAT1 inh STAT3c – STAT1 reporter inhibitors, IFN-gamma induced, confirmation, counter-screen for STAT3 inhibitor project, cell-based, NIH 3T3, luciferase luminescence; shares compounds with STAT3 inh-1; NIH 3T3 STAT1-luciferase reporter; inhibition, % at 5.7 µM; actives 27% (n = 1,200); AID 1317, 2008;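 active means inhibition above the mean plus 3 SD of solvent-only control wells, limit set per screening run, cut at about 16% in these data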;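 further: 0% = DMSO with IFN-gamma and 100% = nifuroxazide control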
Active calls of the source: *; ? = inconclusive; · = no result given.

SMILES	TAG inh	Hep lipid drop	Platelet DG rel	PPC-1+TRAIL kill	STAT3 inh-1	STAT1 inh	STAT3 inh-2	NFkB inh 2	STAT1 inh STAT3c
COc1cccc(C(C)(O)c2nc(-c3ccc(S(C)(=O)=O)cc3)cs2)c1 (stereo unspecified)	-21	·	·	·	·	·	·	·	·
O=C(CSc1nnc(Cn2nnc3ccccc32)o1)N(Cc1ccc(Cl)cc1)c1ccccc1	-60	-45	-2	32	53*	18	45*	13*	19*
CCN(CC)S(=O)(=O)c1ccc(O)c(C(=O)OCC(=O)NC23CC4CC(CC(C4)C2)C3)c1	-4	·	·	·	·	·	·	·	·
O=C(NCc1ccc(F)cc1)C1CCC(=O)N1C1CCCCC1 (stereo unspecified)	·	·	-8	-8	45*	0	8	-7	-7
C/C(=N/NC(=O)c1cc(C(C)C)[nH]n1)c1cccs1	21	·	12	24	51*	-2	7	-26	-64
COc1ccc(C)cc1NC(=O)COC(=O)c1c(-c2ccccc2)noc1C	7	·	·	·	·	·	·	·	·
CCCCCCN1C[C@@H](n2cc(-c3ccc(F)cc3)nn2)[C@H](O)C[C@@H]1c1ccc(Cl)cc1	46	·	·	·	·	·	·	·	·
COc1ccc(-c2noc(CCC(=O)NCCc3cccc(C)c3)n2)cc1	·	2	8	15	6	-2	·	·	·
CC1(C)CC(=O)C=C(NC2=CC3OC(c4ccccc4)OCC3OC2=O)C1 (stereo unspecified)	·	-1	?	3	45*	15	42	23*	18*
COc1cccc(OC)c1NC(=O)Cc1nn(C)c(=O)c2ccccc12	-5	·	-4	14	4	4	·	·	·
CCOc1ccc(N/C=C/C(=O)c2ccccc2)c([N+](=O)[O-])c1	·	-1	85*	73*	85*	14	59*	45*	-30
CCc1nnc(NC(=O)c2ccc(OC)cc2)s1	21	12	-5	31	57*	10	32	-16	-56
CCN(CC)S(=O)(=O)c1ccc(NC(=O)c2ccc(N(C)S(C)(=O)=O)cc2)cc1	8	2	7	44	80*	4	72*	29*	7
O=C(Nc1nnc(SCC(=O)N2CCCc3ccccc32)s1)c1cccc2ccccc12	·	-1	13	36	-3	1	·	·	·
COc1ccccc1CCC(=O)NNC(=O)Cn1nc(C)cc1C	-1	·	·	·	·	·	·	·	·
O=C1Nc2ccccc2/C1=N\N=C\C1=C(N2CCOCC2)C(=C\c2ccccc2)/CC1	·	·	7	3	9	-3	·	·	·
CCOC(=O)C1(C)CCCN1C(=O)c1snnc1C (stereo unspecified)	-2	·	·	·	·	·	·	·	·
Cc1cccc(N/C=C/C(=O)c2cccs2)c1C	·	-26	21	59*	26	-31	·	·	·
COc1cc(F)ccc1-c1csc(C(NC(C)=O)c2ccc(F)c(F)c2)n1 (stereo unspecified)	28	·	·	·	·	·	·	·	·
CSc1nc2c(cc1C#N)CCC2	1	-22	-2	10	·	·	·	·	·
CC(C)Oc1ccc(C(=O)Nc2nnc(SCC(=O)N3CCOCC3)s2)cc1	·	-2	8	94*	70*	21	74*	57*	50*
O=C(c1ccccc1)c1cc2ccc(O)cc2oc1=O	·	·	95*	30	0	-5	·	·	·
O=C(CSc1nnc(-c2c[nH]c3ccccc23)o1)N1c2ccccc2CCc2ccccc21	·	·	4	24	49*	1	29	1	2
